Reference: ChEMBL document CHEMBL1153118, “Antimalarial activity of azadipeptide nitriles” (Bioorg Med Chem Lett, 2010)

Legend:
Plasmodium falciparum [1] = assay: Antimalarial activity against Plasmodium falciparum Dd2 infected in erythrocytes assessed as inhibition of [3H]hypoxanthine incorporation by microbeta liquid scintillation counter; format: functional, organism-based
Summary of the method: (§1)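 Growth inhibition was measured by a standard isotopic assay on cultured P. falciparum-infected erythrocytes, with results reported as IC50 values.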

[2] = Inhibition of Plasmodium falciparum recombinant falcipain-3 by microtiter plate spectrofluorimetry
Papain = target: T1, Papain (Carica papaya, UniProt P00784); assay: Inhibition of Carica papaya papain by microtiter plate spectrofluorimetry
T1 sequence (P00784 whole entry): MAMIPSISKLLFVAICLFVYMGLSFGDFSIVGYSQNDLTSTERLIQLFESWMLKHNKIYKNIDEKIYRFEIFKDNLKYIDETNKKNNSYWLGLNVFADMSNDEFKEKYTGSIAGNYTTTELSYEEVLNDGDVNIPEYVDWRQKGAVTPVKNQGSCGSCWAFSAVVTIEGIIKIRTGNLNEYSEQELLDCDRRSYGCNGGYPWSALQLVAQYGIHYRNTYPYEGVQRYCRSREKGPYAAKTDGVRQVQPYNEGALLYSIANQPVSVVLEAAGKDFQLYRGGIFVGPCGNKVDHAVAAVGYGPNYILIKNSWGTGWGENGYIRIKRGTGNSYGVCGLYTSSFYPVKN

[3] = Inhibition of Plasmodium falciparum recombinant falcipain-2 by microtiter plate spectrofluorimetry
Plasmodium falciparum [4] = assay: Antimalarial activity against Plasmodium falciparum 3D7 infected in erythrocytes assessed as inhibition of [3H]hypoxanthine incorporation by microbeta liquid scintillation counter; format: functional, organism-based; summary of the method: as §1

| Compound | IC50 (Plasmodium falciparum [1]) [µM] | IC50 [2] [µM] | Ki (Papain) [µM] | IC50 [3] [µM] | IC50 (Plasmodium falciparum [4]) [µM] |
| --- | --- | --- | --- | --- | --- |
| CN(C(=O)[C@H](Cc1ccccc1)NC(=O)OCc1ccccc1)N(C#N)Cc1ccccc1 | 7.5 | 1.6 | 0.042 | 1 | 7.1 |
| CN(C#N)N(C)C(=O)[C@H](Cc1ccccc1)NC(=O)OCc1ccccc1 | 15 | 18 | 0.0039 | 0.57 | 9.8 |
| C[C@@H](C#N)N(C)C(=O)[C@H](Cc1ccccc1)NC(=O)OCc1ccccc1 | > 25 | > 50 | 750 | > 50 | > 25 |
| C[C@@H](C#N)NC(=O)[C@H](Cc1ccccc1)NC(=O)OCc1ccccc1 | > 25 | 16 | 2.2 | 28 | > 25 |
| CCCCCN(C#N)N(C)C(=O)[C@H](Cc1ccccc1)NC(=O)OCc1ccccc1 | 2.1 | 0.11 | 0.01 | 0.31 | 2.9 |
| CC(C)C[C@H](NC(=O)OCc1ccccc1)C(=O)N(C)N(C)C#N | 18 | 1.9 | 0.0082 | 0.059 | 16 |
| CN(C(=O)[C@H](Cc1ccccc1)NC(=O)OCc1ccccc1)N(C#N)CCc1ccccc1 | 3.6 | 0.3 | 0.0063 | 0.43 | 5.3 |
